# Screening data: PubChem BioAssay, several laboratories
# H9c2 TAG inh: inhibitors of triacylglycerol accumulation; H9c2 cells, Nile Red lipid (TAG) fluorescence; cells loaded with 200 µM oleic acid; inhibition, % at 12.5 µM; hit rate 0.66% among 230,000; AID 651582;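 active = pattern-corrected inhibition of lipid staining of at least 50% with the nuclear-stain viability signal not falling by more than 50%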;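 also: 0% = DMSO wells and 100% = triacsin C control wells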
# SMARCA2 activ: SMARCA2 function activation, primary screen | MG213 cells, MMTV-luciferase reporter, dexamethasone, overnight | activation, % at 9.1 µM | hit rate 1% among 370,000 | AID 652017; in the data active = activation above about 7.8%;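 also: 0% = vehicle wells and 100% = reference activator wells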
# AHR activator: activates the human aryl hydrocarbon receptor | activation, % at 5 µM | AID 2796 | AHR-responsive luciferase reporter cells, luminescence | hit rate 2.5% among 320,000 | P35869; in the data active = activation above about 47%;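 also: 0% = vehicle wells and 100% = reference agonist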
# Target sequence (P35869 whole entry, looked up): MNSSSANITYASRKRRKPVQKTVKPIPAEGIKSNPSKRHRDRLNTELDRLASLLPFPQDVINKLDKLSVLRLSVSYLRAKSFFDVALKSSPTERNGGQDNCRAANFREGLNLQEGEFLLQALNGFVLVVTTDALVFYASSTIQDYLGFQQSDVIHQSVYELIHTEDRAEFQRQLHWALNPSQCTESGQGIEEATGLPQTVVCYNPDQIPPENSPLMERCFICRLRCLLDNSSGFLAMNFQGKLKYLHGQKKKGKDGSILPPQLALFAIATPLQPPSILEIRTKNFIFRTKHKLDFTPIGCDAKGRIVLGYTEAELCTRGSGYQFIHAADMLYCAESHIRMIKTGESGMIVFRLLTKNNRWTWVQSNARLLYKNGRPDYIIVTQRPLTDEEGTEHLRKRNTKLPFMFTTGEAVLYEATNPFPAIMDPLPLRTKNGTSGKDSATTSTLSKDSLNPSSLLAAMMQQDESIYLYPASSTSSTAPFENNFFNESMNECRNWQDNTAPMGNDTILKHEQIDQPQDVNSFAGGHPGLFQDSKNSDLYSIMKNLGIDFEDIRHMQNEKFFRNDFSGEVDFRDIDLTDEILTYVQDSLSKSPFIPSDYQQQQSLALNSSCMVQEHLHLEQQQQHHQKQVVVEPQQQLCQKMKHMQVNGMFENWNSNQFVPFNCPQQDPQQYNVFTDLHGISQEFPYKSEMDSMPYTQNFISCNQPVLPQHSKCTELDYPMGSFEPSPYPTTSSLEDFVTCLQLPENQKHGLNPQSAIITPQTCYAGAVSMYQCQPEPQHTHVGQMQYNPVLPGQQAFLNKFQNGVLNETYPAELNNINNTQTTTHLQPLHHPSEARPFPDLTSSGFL
# Efflux pump inh: inhibitors of Candida antifungal efflux pumps expressed in yeast | S. cerevisiae Candida pump triplex, Nile Red efflux | inhibition, % at 10 µM | hit rate 0.44% among 330,000;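 active = plate passing quality check with inhibition over a set limit, or well fluorescence over plate mean plus 4 SD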;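 also: Nile Red retained in pooled yeast measured as flow cytometry median fluorescence; 0% = buffer negative control and 100% = Enniatin B positive control; higher means more Nile Red kept so more efflux inhibition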
# TbMetRS inhib: Trypanosoma brucei MetRS inhibition. purified T. brucei MetRS, ATP depletion, Kinase-Glo luminescence. inhibition, % at 11.9 µM. hit rate 0.4% among 360,000;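 active = inhibition above a per-plate cutoff of the control wells' mean inhibition plus 3 SD, cut at about 5.5% in these data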;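 also: 0% = DMSO wells median and 100% = median of wells with control inhibitor compound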
#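 technique = Kinase-Glo luminescence, ATP depletion format | system = purified MetRS (methionyl-tRNA synthetase) enzyme from Trypanosoma brucei | timing = 15 min preincubation, 2 h reaction, all 25 °C | evaluation = percent inhibition versus plate control medians | dosing = single dose, 11.9 µM final nominal, 0.9% final DMSO | also added = substrates ATP, L-methionine and bulk Escherichia coli tRNA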
# The depositor's hits bear a star; / = not tested or not shown. Hits are enriched below; roughly 4.1% of the tested compounds scored in any of these assays.
SMILES,H9c2 TAG inh,SMARCA2 activ,AHR activator,Efflux pump inh,TbMetRS inhib
COc1ccc(Cn2c(C)cc(O)cc2=O)cc1,/,-3,/,/,/
CN1N=C2c3ccccc3CCCC2C1c1ccc(F)cc1 (centres undefined),-19,-1,49*,0,0
NC1=NC(=Nc2ccc(Cl)cc2)c2ccccc21,4,1,56*,0,1
COc1ccc(C)cc1NC(=O)C(OC(=O)Cn1cnc2c1c(=O)n(C)c(=O)n2C)c1ccccc1 (centres undefined),-23,-3,53*,0,0
COc1cc(C(=O)N/N=C(\C)c2ccccn2)cc(OC)c1OC,-12,0,63*,0,0
c1ccc(-c2noc(-c3cccc4ccccc34)n2)cc1,/,6,51*,0,-1
CO/N=C(\c1nonc1N)N1CCN(c2ccc([N+](=O)[O-])cc2Cl)CC1,/,-1,-8,0,7.0*
Cc1ccc(C(=O)N(CC(C)C)c2nc3ccccc3s2)o1,/,-1,72*,0,0
CSc1ccc(Oc2cccc3c2S(=O)(=O)N(C2CC2)C[C@@H](COCc2ccccc2)O3)cc1C,/,-3,/,/,/
N#Cc1ccccc1NCCCN1CCC(C(O)(c2ccccc2)c2ccccc2)CC1,/,-4,/,/,/
CCOC(=O)c1ccc(NC2=CC(=O)C(=O)c3ccccc32)cc1,80*,-1,15,0,0
CCN(CC)C(=O)c1cc(-c2ccccc2OC)on1,/,0,48*,0,0
COc1cccc(C(=O)O/N=C(\N)c2ccncc2)c1,/,7.8*,6,0,-2
Cc1ccc(OCC(=O)Nc2sc3c(c2C#N)CC(C)(C)NC3(C)C)cc1,4,-4,2,0,0
O=C(N/N=C\c1cc2c(cc1Cl)OCO2)c1cccs1,11,2,78*,0,0
Oc1c(C=C2N=c3ccccc3=N2)sc(=S)n1C1CCCC1,-1,-1,59*,0,0
COC(=O)C1=C(C)N(Cc2ccc(Cl)cc2)C(=S)NC1c1ccc(Br)cc1 (centres undefined),/,-4,/,/,/
Fc1c(F)c(F)c(/C=N/NC(=S)Nc2cccnc2)c(F)c1F,7,7,71*,0,-1
COc1ccc(-n2c(SCC(=O)Nc3ccc(NC(C)=O)cc3)nc3c([nH]c4ccccc43)c2=O)cc1OC,5,-1,41,-2,0
CCS(=O)(=O)N1Cc2ccccc2CC1C(=O)Nc1ccc(OC)cc1 (centres undefined),-3,-1,4,0,0
CC(C)(C)S(=O)N1C[C@@H]2CC(=O)C(CCO)=C2[C@H]1CCO (some centres undefined),/,-5,/,/,/
CCn1c(C)cc(/C=C2\NC(=O)N(Cc3ccccc3)C2=O)c1C,13,1,70*,0,0
Fc1ccccc1-c1n[nH]c(=S)n1N=Cc1ccc(-c2ccccc2)cc1,/,0,/,/,/
COC(=O)[C@H](CC(C)C)N(CCc1cn(Cc2ccc(C)cc2)nn1)S(=O)(=O)c1ccccc1Br,/,-3,/,/,/
Nn1cc(-c2ccccc2)nc1SCC(=O)NCCc1ccccc1,-10,0,13,0,-1
SMILES,H9c2 TAG inh,SMARCA2 activ,AHR activator,Efflux pump inh,TbMetRS inhib
c1cncc(-c2noc(-c3cccc4ccccc34)n2)c1,/,0,59*,0,1
Cc1ccc(C(=O)N/N=C\c2ccncc2)s1,9,6,55*,0,0
COc1cccc(NC(=O)C2CCCN2C(=O)Nc2ccc(Cl)cc2)c1 (centres undefined),/,-1,/,/,/
CCOc1ccccc1NC(=O)NC(C)c1ccc2c(c1)OCO2 (centres undefined),-73,0,58*,0,0
COc1cc2ccccc2cc1C(=O)Nc1ccc(Cl)cn1,/,1,53*,0,-1
O=C(CSc1nc2ccccc2o1)NN=C/C=C\c1ccccc1[N+](=O)[O-],/,6,/,/,/
Nc1[nH]c(C(=O)c2ccccc2)c(-c2cccc(C(F)(F)F)c2)c1C(=O)NCCc1c[nH]c2ccccc12,/,2,/,/,/
Cc1cccc(NC(=S)N/N=C/c2ccc([N+](=O)[O-])s2)c1,-43,-7,71*,0,0
COc1ccc(N2CCN(C(=O)CCCCCn3c(=O)[nH]c4ccsc4c3=O)CC2)cc1,-20,-3,0,0,5
Cc1cc(C)c(OCC(=O)Nc2nc3ccccc3[nH]2)c(C)c1,-7,-1,4,0,-1
CCc1nc(SCC(=O)c2cccc([N+](=O)[O-])c2)n[nH]1,/,-1,4,0,-1
CN1CCSc2ccc(C(=O)NCc3ccccc3F)cc21,3,2,78*,0,0
Cc1nn(-c2ccc(Br)cc2)c(=O)c2ccccc12,/,7,57*,0,0
CCn1c(NCc2ccc3c(c2)OCO3)nc2ccccc21,-103,0,69*,0,3
CCOC(=O)c1ccccc1Nc1cn(C(C)=O)c2ccccc12,37,0,28,1,-1
Cc1c(NC(=O)C2CCCN(S(=O)(=O)c3ccc(C(C)(C)C)cc3)C2)c(=O)n(-c2ccccc2)n1C (centres undefined),/,-1,/,/,/
CCCCn1c(/C=N/Nc2nc3ccccc3[nH]2)nc2ccccc21,/,-3,73*,0,0
O=C(Nc1nccs1)c1cc(-c2ccncc2)nc2ccccc12,4,-1,56*,0,1
Cc1nc(-c2ccccc2)nc2[nH]c(-c3ccccc3)cc(=O)c12,16,-2,69*,0,-1
O=C(/C=C/c1ccccc1O)c1ccccc1,8,1,/,/,0
COc1ccccc1/C=C/C(=O)Nc1nc(N)n(-c2ccccc2)n1,-1,-2,78*,0,0
CCOc1cc2c3c(c1)C1(C(=O)N3C(C)(C)CC2C)C(C#N)=C(N)N2C(=C1C#N)Nc1ccccc12 (centres undefined),4,-3,58*,0,0
COc1cc(/C=N/NC(=O)c2nc(-c3ccccc3)n(-c3ccccc3)n2)ccc1O,/,-3,0,0,1
Fc1ccccc1-c1nc2ccccc2[nH]1,5,4,15,0,-1
C=CCOc1c(Br)cc(CNc2ccc(NC(=O)C(C)C)c(OC)c2)cc1OCC,/,-5,67*,0,-1
SMILES,H9c2 TAG inh,SMARCA2 activ,AHR activator,Efflux pump inh,TbMetRS inhib
CC(=O)c1sc(N2CCOCC2)nc1-c1ccccc1,-3,4,4,0,3
CN(C(=O)c1ccc(NC(=O)Cc2cccc(NC(=O)C3CCN(C(=O)CCc4ccccc4)CC3)c2)cc1)C1CC1,/,-3,/,/,/
CCCCOCC1CN(CCCC)S(=O)(=O)c2c(cccc2N2CCCC2)O1 (centres undefined),/,0,/,/,/
COC(=O)CN1C(=S)N(Cc2ccccc2)C(=O)C1CC(=O)Nc1ccc(Br)cc1 (centres undefined),/,-2,3,0,64*
COc1ccc(N/N=C(\C#N)C(=N)N2CCOCC2)cc1,19,-2,19,0,-1
COc1ccc(OC)c(C=Nc2ccccc2-c2nc3ccccc3[nH]2)c1,/,5,87*,0,0
Cc1cc(C)nc(NS(=O)(=O)c2ccc(NC(=O)c3cc(-c4ccccc4)nc4ccccc34)cc2)n1,/,-3,0,-1,-1
CNC(=O)c1[nH]cnc1C(=O)Nc1cccc(OC)c1,-7,5,57*,1,0
C[C@@H]1CN([C@@H](C)CO)C(=O)CCCn2cc(nn2)CO[C@H]1CN(C)C(=O)Nc1ccc2c(c1)OCO2,/,0,/,/,/
c1ccc2c(c1)oc1c(NCCCN3CCOCC3)ncnc12,/,-3,6,0,0
